Laboratory results as given in ChEMBL document CHEMBL1126562, “(1-Butyl-4-piperidinyl)methyl 8-amino-7-chloro-1,4-benzodioxane-5-carboxylate hydrochloride: a highly potent and selective 5-HT4 receptor antagonist derived from metoclopramide” (J Med Chem, 1993).
One block for each compound: values may come before it.

What was measured:
[1] = target: 5-hydroxytryptamine receptor 4 (Cavia porcellus, UniProt O70528); assay: Inhibition of 5-HT-evoked 5-HT4 receptor-mediated contractions in the guinea pig distal colon longitudinal muscle myenteric plexus (LMMP); format: functional
[2] = target: 5-hydroxytryptamine receptor 1E (Homo sapiens, UniProt P28566); assay: Tested for binding affinity towards cloned human 5-hydroxytryptamine 1E receptor using [3H]5-HT as radioligand
Procedure, shortened: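 Radioligand binding on the cloned human 5-HT1E receptor, labelled with [³H]-5-HT.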

[3] = target: T1, 5-hydroxytryptamine receptor 1A (Mus musculus, UniProt Q64264); assay: Tested against 5-hydroxytryptamine 1A receptor
T1 sequence (Q64264 whole entry): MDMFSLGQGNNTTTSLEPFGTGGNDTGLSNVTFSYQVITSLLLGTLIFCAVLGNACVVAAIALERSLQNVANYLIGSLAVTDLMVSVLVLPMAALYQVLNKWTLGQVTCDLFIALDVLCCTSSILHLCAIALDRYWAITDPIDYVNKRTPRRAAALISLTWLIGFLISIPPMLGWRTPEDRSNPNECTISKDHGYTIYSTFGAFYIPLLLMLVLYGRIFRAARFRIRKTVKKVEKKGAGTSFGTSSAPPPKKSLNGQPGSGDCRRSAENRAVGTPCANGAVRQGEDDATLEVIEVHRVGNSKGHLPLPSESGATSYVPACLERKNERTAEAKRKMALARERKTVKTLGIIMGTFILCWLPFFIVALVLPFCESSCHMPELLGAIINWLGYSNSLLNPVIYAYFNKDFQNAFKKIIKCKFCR

[4] = target: 5-hydroxytryptamine receptor 2A (Homo sapiens, UniProt P28223); assay: Tested against 5-hydroxytryptamine 2A receptor
[5] = target: 5-hydroxytryptamine receptor 1D (Homo sapiens, UniProt P28221); assay: Tested against 5-hydroxytryptamine 1D receptor
[6] = target: Serotonin 3 (5-HT3) receptor; assay: Tested against 5-hydroxytryptamine 3 receptor in experiment 1; format: protein-complex assay
[7] = target: Serotonin 3 (5-HT3) receptor; assay: Tested against 5-hydroxytryptamine 3 receptor in experiment 2; format: protein-complex assay
[8] = target: T2, 5-hydroxytryptamine receptor 2C (Homo sapiens, UniProt P28335); assay: Tested agains t5-hydroxytryptamine 2C receptor in experiment 1
T2 sequence (P28335 whole entry): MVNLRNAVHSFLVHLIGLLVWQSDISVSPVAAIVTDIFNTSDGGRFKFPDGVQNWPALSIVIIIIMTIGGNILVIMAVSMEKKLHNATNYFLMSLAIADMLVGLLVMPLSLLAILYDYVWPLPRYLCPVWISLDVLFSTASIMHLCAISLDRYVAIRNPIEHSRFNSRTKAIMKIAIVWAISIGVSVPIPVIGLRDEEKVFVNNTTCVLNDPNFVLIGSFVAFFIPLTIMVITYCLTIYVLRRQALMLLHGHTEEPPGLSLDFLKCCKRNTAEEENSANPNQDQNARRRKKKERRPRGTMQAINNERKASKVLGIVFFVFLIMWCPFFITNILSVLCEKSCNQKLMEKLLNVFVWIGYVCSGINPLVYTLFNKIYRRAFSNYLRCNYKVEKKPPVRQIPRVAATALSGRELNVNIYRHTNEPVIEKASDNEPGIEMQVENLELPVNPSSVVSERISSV

[9] = target: T2, 5-hydroxytryptamine receptor 2C; assay: Tested against 5-hydroxytryptamine 2C receptor in experiment 2
[10] = Partition coefficient (logP); format: physicochemical; settings: octanol/water
[11] = Concentration-dependent rightward shift of the 5-HT curve yielding an apparent pA2; format: ADME
[12] = Acid dissociation constant was determined; format: ADME
[13] = target: T3, Alpha-2A adrenergic receptor (Homo sapiens, UniProt P08913); assay: Tested against adrenergic alpha-2 receptor
T3 sequence (P08913 whole entry): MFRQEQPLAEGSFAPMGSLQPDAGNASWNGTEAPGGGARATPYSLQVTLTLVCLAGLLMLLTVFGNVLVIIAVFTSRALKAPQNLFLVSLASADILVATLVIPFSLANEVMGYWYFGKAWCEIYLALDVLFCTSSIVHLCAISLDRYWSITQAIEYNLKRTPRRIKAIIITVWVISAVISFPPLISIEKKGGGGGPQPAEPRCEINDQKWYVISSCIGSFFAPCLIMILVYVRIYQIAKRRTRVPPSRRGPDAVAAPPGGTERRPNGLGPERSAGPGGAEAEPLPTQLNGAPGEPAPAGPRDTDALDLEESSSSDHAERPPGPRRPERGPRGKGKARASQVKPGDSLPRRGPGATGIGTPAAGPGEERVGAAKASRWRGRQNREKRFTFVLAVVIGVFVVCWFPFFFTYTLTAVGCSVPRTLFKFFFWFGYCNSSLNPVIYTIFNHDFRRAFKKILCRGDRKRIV

[14] = target: T4, Alpha-1D adrenergic receptor (Rattus norvegicus, UniProt P23944); assay: Tested against adrenergic alpha-1 receptor radiolabeled with [3H]7-methoxyprazosin
T4 sequence (P23944 whole entry): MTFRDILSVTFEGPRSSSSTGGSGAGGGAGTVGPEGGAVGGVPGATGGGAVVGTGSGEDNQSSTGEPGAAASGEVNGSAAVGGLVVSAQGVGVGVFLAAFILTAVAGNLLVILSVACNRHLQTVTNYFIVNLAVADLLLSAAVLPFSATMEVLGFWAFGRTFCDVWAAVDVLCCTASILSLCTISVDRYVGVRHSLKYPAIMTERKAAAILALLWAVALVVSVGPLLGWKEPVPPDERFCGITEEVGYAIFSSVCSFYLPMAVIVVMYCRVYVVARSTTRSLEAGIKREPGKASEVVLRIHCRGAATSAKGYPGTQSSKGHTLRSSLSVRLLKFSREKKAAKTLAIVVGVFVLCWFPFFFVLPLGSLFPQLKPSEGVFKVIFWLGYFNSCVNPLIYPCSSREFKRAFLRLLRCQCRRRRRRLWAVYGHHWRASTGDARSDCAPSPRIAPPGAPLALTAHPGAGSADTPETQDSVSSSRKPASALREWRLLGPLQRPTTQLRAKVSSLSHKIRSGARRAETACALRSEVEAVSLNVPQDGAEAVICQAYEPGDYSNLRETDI
Procedure, shortened: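 α1-Adrenoceptor binding, radiolabelled with [³H]-7-methoxyprazosin.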

[15] = target: Beta-2 adrenergic receptor (Homo sapiens, UniProt P07550); assay: Tested against Beta-2 adrenergic receptor
D(1A) dopamine receptor = D(1A) dopamine receptor (Mus musculus, UniProt Q61616); assay: Tested against dopamine receptor D1
D(3) dopamine receptor = D(3) dopamine receptor (Homo sapiens, UniProt P35462); assay: Tested against dopamine receptor D3 using cloned human receptor expressed in CHO cells radiolabeled with [125I]iodosulpiride; format: cell-based
Procedure, shortened: (§1)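 Competition binding on cloned human D2 or D3 receptors expressed in CHO cells, radiolabelled with [¹²⁵I]iodosulpride.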

D(2) dopamine receptor = D(2) dopamine receptor (Homo sapiens, UniProt P14416); assay: Tested against dopamine receptor D2 using cloned human receptor expressed in CHO cells radiolabeled with [125I]iodosulpiride; format: cell-based; procedure, shortened: as §1
[16] = target: Beta-1 adrenergic receptor (Homo sapiens, UniProt P08588); assay: Tested against Beta-1 adrenergic receptor
Chain of Beta-1 adrenergic receptor (P08588 whole entry): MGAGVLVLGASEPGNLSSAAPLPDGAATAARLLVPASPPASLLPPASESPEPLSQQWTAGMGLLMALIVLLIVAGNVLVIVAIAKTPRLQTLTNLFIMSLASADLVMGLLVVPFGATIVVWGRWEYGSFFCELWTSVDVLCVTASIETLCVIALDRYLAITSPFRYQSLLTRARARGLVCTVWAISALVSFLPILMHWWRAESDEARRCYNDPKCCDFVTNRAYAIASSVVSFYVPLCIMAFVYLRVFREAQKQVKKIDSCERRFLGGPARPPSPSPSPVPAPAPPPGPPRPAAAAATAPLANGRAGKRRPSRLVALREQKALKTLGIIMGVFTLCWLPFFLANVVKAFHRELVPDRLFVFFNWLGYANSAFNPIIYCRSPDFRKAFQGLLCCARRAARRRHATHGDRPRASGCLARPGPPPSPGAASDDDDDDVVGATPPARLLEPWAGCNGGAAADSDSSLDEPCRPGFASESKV

Chain of 5-hydroxytryptamine receptor 4 (O70528 whole entry): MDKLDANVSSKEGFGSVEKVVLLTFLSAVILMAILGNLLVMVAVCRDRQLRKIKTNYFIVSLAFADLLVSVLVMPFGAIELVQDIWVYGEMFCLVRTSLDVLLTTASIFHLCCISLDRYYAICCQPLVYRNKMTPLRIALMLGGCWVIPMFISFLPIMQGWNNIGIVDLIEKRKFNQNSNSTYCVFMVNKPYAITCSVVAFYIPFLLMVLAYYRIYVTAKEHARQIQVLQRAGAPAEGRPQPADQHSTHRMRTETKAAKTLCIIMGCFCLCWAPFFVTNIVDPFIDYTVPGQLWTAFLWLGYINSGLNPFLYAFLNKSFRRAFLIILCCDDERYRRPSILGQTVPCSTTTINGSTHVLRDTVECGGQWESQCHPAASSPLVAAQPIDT
Chain of 5-hydroxytryptamine receptor 1D (P28221 whole entry): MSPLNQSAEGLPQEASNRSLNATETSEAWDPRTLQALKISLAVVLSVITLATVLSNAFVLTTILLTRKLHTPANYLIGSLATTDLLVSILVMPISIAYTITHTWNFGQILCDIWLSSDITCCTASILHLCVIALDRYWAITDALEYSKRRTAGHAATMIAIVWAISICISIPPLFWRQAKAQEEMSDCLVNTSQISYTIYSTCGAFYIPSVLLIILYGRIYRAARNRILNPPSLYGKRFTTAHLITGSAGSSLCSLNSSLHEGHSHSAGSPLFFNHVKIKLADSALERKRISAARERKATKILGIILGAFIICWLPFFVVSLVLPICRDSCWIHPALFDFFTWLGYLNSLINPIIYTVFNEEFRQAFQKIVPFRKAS
Chain of D(3) dopamine receptor (P35462 whole entry): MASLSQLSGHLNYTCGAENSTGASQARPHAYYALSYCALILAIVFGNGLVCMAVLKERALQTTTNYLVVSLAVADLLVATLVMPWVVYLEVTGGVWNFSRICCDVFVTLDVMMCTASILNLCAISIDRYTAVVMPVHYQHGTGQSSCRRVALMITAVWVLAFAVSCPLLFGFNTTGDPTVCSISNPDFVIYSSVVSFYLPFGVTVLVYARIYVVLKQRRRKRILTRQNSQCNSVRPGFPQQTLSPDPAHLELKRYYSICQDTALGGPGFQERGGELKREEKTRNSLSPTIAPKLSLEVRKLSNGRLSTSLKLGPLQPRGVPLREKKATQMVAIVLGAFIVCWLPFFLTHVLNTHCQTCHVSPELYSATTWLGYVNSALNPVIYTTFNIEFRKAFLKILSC
Chain of 5-hydroxytryptamine receptor 1E (P28566 whole entry): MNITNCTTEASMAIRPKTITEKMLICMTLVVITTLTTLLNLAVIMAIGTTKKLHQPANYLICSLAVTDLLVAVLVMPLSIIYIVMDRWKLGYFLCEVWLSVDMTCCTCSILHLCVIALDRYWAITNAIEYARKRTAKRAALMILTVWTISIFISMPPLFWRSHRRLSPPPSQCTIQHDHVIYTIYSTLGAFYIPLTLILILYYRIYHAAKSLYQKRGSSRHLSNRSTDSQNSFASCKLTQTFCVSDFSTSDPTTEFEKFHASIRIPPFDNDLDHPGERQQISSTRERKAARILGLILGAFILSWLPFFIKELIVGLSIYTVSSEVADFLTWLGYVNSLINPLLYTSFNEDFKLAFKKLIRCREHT
Chain of D(1A) dopamine receptor (Q61616 whole entry): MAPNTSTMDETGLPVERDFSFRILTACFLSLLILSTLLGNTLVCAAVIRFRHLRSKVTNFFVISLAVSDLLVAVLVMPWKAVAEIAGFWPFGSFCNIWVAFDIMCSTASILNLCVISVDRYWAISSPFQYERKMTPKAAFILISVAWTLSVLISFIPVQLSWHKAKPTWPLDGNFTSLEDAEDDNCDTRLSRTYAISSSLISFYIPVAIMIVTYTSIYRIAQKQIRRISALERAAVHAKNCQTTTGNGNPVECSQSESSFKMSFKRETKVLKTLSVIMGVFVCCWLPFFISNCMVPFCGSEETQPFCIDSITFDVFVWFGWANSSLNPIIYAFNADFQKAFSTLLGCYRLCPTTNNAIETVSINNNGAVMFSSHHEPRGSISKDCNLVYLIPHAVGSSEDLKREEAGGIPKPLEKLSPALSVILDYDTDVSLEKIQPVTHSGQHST
Chain of D(2) dopamine receptor (P14416 whole entry): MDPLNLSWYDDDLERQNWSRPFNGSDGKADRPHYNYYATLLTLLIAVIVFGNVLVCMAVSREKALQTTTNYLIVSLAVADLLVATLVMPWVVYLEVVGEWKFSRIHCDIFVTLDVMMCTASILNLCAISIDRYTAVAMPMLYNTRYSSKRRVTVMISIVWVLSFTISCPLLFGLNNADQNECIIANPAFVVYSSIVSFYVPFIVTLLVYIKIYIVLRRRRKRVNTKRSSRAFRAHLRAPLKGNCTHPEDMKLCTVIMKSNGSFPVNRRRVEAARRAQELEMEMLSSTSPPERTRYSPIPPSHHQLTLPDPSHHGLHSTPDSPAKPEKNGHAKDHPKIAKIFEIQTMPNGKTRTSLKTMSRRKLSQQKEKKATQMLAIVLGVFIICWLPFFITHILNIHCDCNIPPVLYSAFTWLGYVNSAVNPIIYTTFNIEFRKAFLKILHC
Chain of 5-hydroxytryptamine receptor 2A (P28223 whole entry): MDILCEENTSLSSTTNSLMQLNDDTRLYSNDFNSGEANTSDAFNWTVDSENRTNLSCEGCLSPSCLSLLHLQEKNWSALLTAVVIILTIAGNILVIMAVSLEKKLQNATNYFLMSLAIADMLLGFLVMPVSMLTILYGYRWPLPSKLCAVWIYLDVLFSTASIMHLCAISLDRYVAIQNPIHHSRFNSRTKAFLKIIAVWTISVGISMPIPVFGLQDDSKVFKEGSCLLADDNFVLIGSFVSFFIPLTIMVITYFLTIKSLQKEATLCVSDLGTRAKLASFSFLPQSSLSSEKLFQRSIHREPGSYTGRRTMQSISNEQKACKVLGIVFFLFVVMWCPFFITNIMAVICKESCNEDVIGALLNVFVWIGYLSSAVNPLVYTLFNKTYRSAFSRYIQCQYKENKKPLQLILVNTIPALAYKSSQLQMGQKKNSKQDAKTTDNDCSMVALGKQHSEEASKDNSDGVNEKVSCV
Chain of Beta-2 adrenergic receptor (P07550 whole entry): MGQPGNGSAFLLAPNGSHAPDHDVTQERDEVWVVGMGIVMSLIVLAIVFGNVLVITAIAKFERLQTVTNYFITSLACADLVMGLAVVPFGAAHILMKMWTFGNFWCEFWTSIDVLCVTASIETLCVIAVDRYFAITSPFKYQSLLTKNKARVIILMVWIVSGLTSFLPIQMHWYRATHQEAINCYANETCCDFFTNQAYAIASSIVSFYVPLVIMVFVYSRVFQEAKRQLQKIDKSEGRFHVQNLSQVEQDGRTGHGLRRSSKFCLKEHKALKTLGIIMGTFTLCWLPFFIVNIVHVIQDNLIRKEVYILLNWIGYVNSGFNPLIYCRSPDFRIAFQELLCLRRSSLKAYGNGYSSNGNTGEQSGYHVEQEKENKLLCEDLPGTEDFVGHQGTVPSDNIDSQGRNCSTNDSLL

Structure (SMILES): CCCCN1CCC(COC(=O)c2cccc3c2OCCO3)CC1
IC50 [1]: 6.31 nM

Structure (SMILES): CCCCN1CCC(CNC(=O)c2cc(Cl)c(N)cc2OC)CC1
IC50 [1]: 10 nM

Structure (SMILES): CCN(CC)CCOC(=O)c1cc(Cl)c(N)cc1OC
IC50 [1]: 251 nM

Structure (SMILES): CCCCN1CCC(COC(=O)c2cc(Cl)c(N)cc2OC)CC1
IC50 [1]: 1 nM

The next lines start with results.

IC50 [1]: 50.1 nM
Structure (SMILES): CCCCN1CCC(COC(=O)c2cccc3c2OCCCO3)CC1

IC50 [1]: 63.1 nM
Structure (SMILES): CCCCN1CCC(COC(=O)c2cccc3c2OCO3)CC1

Ki [2]: > 10000 nM
Ki [3]: > 1000 nM
Ki [4]: > 1000 nM
Ki [5]: > 10000 nM
Log Ki [6]: -6.6
Log Ki [7]: -6.7
Ki [8]: 126 nM
Ki [9]: 79.4 nM
logP [10]: 4.86
pKa [12]: 10.4
Ki [13]: > 1000 nM
Ki [14]: > 1000 nM
Ki [15]: > 1000 nM
Ki (D(1A) dopamine receptor): > 1000 nM
Ki (D(3) dopamine receptor): > 1000 nM
Ki (D(2) dopamine receptor): > 10000 nM
IC50 [1]: 0.1 nM
Ki [16]: > 1000 nM
Structure (SMILES): CCCCN1CCC(COC(=O)c2cc(Cl)c(N)c3c2OCCO3)CC1
pA2 [11]: 10.8

IC50 [1]: 3160 nM
Structure (SMILES): CN1[C@@H]2CC[C@H]1C[C@@H](OC(=O)c1c[nH]c3ccccc13)C2 [TROPISETRON]
